Calls of active or inactive are those of the source. The rule behind the calls is not given here.
System: Radish
Test: Pre-emergence herbicidal activity against Raphanus sativus var.Long scarlet (radish) seeds assessed as seed germination at 0.1 mol/l at 25 degC after 72 hr by laboratory-based agar medium bioassay relative to 1,8-Cineole
Format: functional
In short: (§1)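 Agar-plate assay as above: compound in organic solvent evaporated onto Ca/B water agar, 10 seeds × 5 dishes, 72 h at 25 °C in light. Germination, root length or shoot length at 0.1 mol L^-1 expressed relative to 1,8-cineole.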

Compound	Ratio	inhibition
CC1(C)O[C@]2(C)CC[C@@H]1[C@@H](O)C2 (racemic) [3-exo-hydroxy-1,8-cineole]	14.2	–
CC1(C)OC2(C)CC[C@H]1C[C@H]2O (single isomer, unassigned) [2-endo-hydroxy-1,8-cineole]	13.1	–
CC(=O)O [ACETIC ACID]	–	Active

System: Lolium rigidum
Test: Pre-emergence herbicidal activity against Lolium rigidum seeds assessed as concentration required to suppress shoot growth at 25 degC after 72 hr by laboratory-based agar medium bioassay
Format: functional

Compound	Activity
CC1(C)O[C@]2(C)CC[C@@H]1[C@@H](O)C2 (racemic) [3-exo-hydroxy-1,8-cineole]	0.01 mol/L
CC1(C)OC2(C)CC[C@H]1C[C@H]2O (single isomer, unassigned) [2-endo-hydroxy-1,8-cineole]	0.01 mol/L
CC(=O)O [ACETIC ACID]	0.01 mol/L

System: Radish
Test: Pre-emergence herbicidal activity against Raphanus sativus var.Long scarlet (radish) seeds assessed as shoot length at 0.1 mol/l at 25 degC after 72 hr by laboratory-based agar medium bioassay relative to 1,8-Cineole
Format: functional
In short: as §1

Compound	Ratio	inhibition
CC1(C)O[C@]2(C)CC[C@@H]1[C@@H](O)C2 (racemic) [3-exo-hydroxy-1,8-cineole]	1.4	–
CC1(C)OC2(C)CC[C@H]1C[C@H]2O (single isomer, unassigned) [2-endo-hydroxy-1,8-cineole]	–	Active
CC(=O)O [ACETIC ACID]	–	Active

System: Lolium rigidum
Test: Pre-emergence herbicidal activity against Lolium rigidum seeds assessed as root length at 0.1 mol/l at 25 degC after 72 hr by laboratory-based agar medium bioassay relative to control
Format: functional
In short: (§2)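 Solutions tested at 1 to 1 × 10^-4 mol L^-1. 10 seeds/dish, 5 randomized replicate dishes angled ~70°. Incubated 72 h at 25 °C in light. Solvent and no-solvent controls. Germination, root length and shoot length recorded.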

Compound	Activity
CC1(C)O[C@]2(C)CC[C@@H]1[C@@H](O)C2 (racemic) [3-exo-hydroxy-1,8-cineole]	16.6%
CC1(C)OC2(C)CC[C@H]1C[C@H]2O (single isomer, unassigned) [2-endo-hydroxy-1,8-cineole]	39.5%
CC(=O)O [ACETIC ACID]	0%

System: Lolium rigidum
Test: Pre-emergence herbicidal activity against Lolium rigidum seeds assessed as concentration required to suppress root growth at 25 degC after 72 hr by laboratory-based agar medium bioassay
Format: functional

Compound	Activity
CC1(C)O[C@]2(C)CC[C@@H]1[C@@H](O)C2 (racemic) [3-exo-hydroxy-1,8-cineole]	0.1 mol/L
CC1(C)OC2(C)CC[C@H]1C[C@H]2O (single isomer, unassigned) [2-endo-hydroxy-1,8-cineole]	0.1 mol/L
CC(=O)O [ACETIC ACID]	0.01 mol/L

System: Lolium rigidum
Test: Pre-emergence herbicidal activity against Lolium rigidum seeds assessed as seed germination at 0.1 mol/l at 25 degC after 72 hr by laboratory-based agar medium bioassay relative to control
Format: functional
In short: as §2

Compound	Activity
CC1(C)O[C@]2(C)CC[C@@H]1[C@@H](O)C2 (racemic) [3-exo-hydroxy-1,8-cineole]	2.6%
CC1(C)OC2(C)CC[C@H]1C[C@H]2O (single isomer, unassigned) [2-endo-hydroxy-1,8-cineole]	51.5%
CC(=O)O [ACETIC ACID]	0%

System: Radish
Test: Pre-emergence herbicidal activity against Raphanus sativus var.Long scarlet (radish) seeds assessed as seed germination at 0.1 mol/l at 25 degC after 72 hr by laboratory-based agar medium bioassay relative to control
Format: functional
In short: as §2

Compound	Activity
CC1(C)O[C@]2(C)CC[C@@H]1[C@@H](O)C2 (racemic) [3-exo-hydroxy-1,8-cineole]	2.4%
CC1(C)OC2(C)CC[C@H]1C[C@H]2O (single isomer, unassigned) [2-endo-hydroxy-1,8-cineole]	2.6%
CC(=O)O [ACETIC ACID]	0%

System: Radish
Test: Pre-emergence herbicidal activity against Raphanus sativus var.Long scarlet (radish) seeds assessed as concentration required to suppress root growth at 25 degC after 72 hr by laboratory-based agar medium bioassay
Format: functional

Compound	Activity
CC1(C)O[C@]2(C)CC[C@@H]1[C@@H](O)C2 (racemic) [3-exo-hydroxy-1,8-cineole]	0.01 mol/L
CC1(C)OC2(C)CC[C@H]1C[C@H]2O (single isomer, unassigned) [2-endo-hydroxy-1,8-cineole]	0.01 mol/L
CC(=O)O [ACETIC ACID]	0.1 mol/L

System: Lolium rigidum
Test: Pre-emergence herbicidal activity against Lolium rigidum seeds assessed as root length at 0.1 mol/l at 25 degC after 72 hr by laboratory-based agar medium bioassay relative to 1,8-Cineole
Format: functional
In short: as §1

Compound	Ratio	inhibition
CC1(C)O[C@]2(C)CC[C@@H]1[C@@H](O)C2 (racemic) [3-exo-hydroxy-1,8-cineole]	1.3	–
CC1(C)OC2(C)CC[C@H]1C[C@H]2O (single isomer, unassigned) [2-endo-hydroxy-1,8-cineole]	0.6	–
CC(=O)O [ACETIC ACID]	–	Active

System: Radish
Test: Pre-emergence herbicidal activity against Raphanus sativus var.Long scarlet (radish) seeds assessed as concentration required to suppress shoot growth at 25 degC after 72 hr by laboratory-based agar medium bioassay
Format: functional

Compound	Activity
CC1(C)O[C@]2(C)CC[C@@H]1[C@@H](O)C2 (racemic) [3-exo-hydroxy-1,8-cineole]	0.1 mol/L
CC1(C)OC2(C)CC[C@H]1C[C@H]2O (single isomer, unassigned) [2-endo-hydroxy-1,8-cineole]	0.1 mol/L
CC(=O)O [ACETIC ACID]	0.1 mol/L

System: Lolium rigidum
Test: Pre-emergence herbicidal activity against Lolium rigidum seeds assessed as shoot length at 0.1 mol/l at 25 degC after 72 hr by laboratory-based agar medium bioassay relative to control
Format: functional
In short: as §2

Compound	Activity
CC1(C)O[C@]2(C)CC[C@@H]1[C@@H](O)C2 (racemic) [3-exo-hydroxy-1,8-cineole]	10.2%
CC1(C)OC2(C)CC[C@H]1C[C@H]2O (single isomer, unassigned) [2-endo-hydroxy-1,8-cineole]	15.4%
CC(=O)O [ACETIC ACID]	0%

System: Lolium rigidum
Test: Pre-emergence herbicidal activity against Lolium rigidum seeds assessed as seed germination at 0.1 mol/l at 25 degC after 72 hr by laboratory-based agar medium bioassay relative to 1,8-Cineole
Format: functional
In short: as §1

Compound	Ratio	inhibition
CC1(C)O[C@]2(C)CC[C@@H]1[C@@H](O)C2 (racemic) [3-exo-hydroxy-1,8-cineole]	11.6	–
CC1(C)OC2(C)CC[C@H]1C[C@H]2O (single isomer, unassigned) [2-endo-hydroxy-1,8-cineole]	0.6	–
CC(=O)O [ACETIC ACID]	–	Active

System: Radish
Test: Pre-emergence herbicidal activity against Raphanus sativus var.Long scarlet (radish) seeds assessed as shoot length at 0.1 mol/l at 25 degC after 72 hr by laboratory-based agar medium bioassay relative to control
Format: functional
In short: as §2

Compound	Activity
CC1(C)O[C@]2(C)CC[C@@H]1[C@@H](O)C2 (racemic) [3-exo-hydroxy-1,8-cineole]	46.5%
CC1(C)OC2(C)CC[C@H]1C[C@H]2O (single isomer, unassigned) [2-endo-hydroxy-1,8-cineole]	0%
CC(=O)O [ACETIC ACID]	0%

System: Lolium rigidum
Test: Pre-emergence herbicidal activity against Lolium rigidum seeds assessed as shoot length at 0.1 mol/l at 25 degC after 72 hr by laboratory-based agar medium bioassay relative to 1,8-Cineole
Format: functional
In short: as §1

Compound	Ratio	inhibition
CC1(C)O[C@]2(C)CC[C@@H]1[C@@H](O)C2 (racemic) [3-exo-hydroxy-1,8-cineole]	2.8	–
CC1(C)OC2(C)CC[C@H]1C[C@H]2O (single isomer, unassigned) [2-endo-hydroxy-1,8-cineole]	1.8	–
CC(=O)O [ACETIC ACID]	–	Active

System: Radish
Test: Pre-emergence herbicidal activity against Raphanus sativus var.Long scarlet (radish) seeds assessed as root length at 0.1 mol/l at 25 degC after 72 hr by laboratory-based agar medium bioassay relative to 1,8-Cineole
Format: functional
In short: as §1

Compound	Ratio	inhibition
CC1(C)O[C@]2(C)CC[C@@H]1[C@@H](O)C2 (racemic) [3-exo-hydroxy-1,8-cineole]	1.4	–
CC1(C)OC2(C)CC[C@H]1C[C@H]2O (single isomer, unassigned) [2-endo-hydroxy-1,8-cineole]	5.5	–
CC(=O)O [ACETIC ACID]	–	Active

System: Lolium rigidum
Test: Pre-emergence herbicidal activity against Lolium rigidum seeds assessed as concentration required to suppress seed germination at 25 degC after 72 hr by laboratory-based agar medium bioassay
Format: functional

Compound	Activity
CC1(C)O[C@]2(C)CC[C@@H]1[C@@H](O)C2 (racemic) [3-exo-hydroxy-1,8-cineole]	0.1 mol/L
CC1(C)OC2(C)CC[C@H]1C[C@H]2O (single isomer, unassigned) [2-endo-hydroxy-1,8-cineole]	0.1 mol/L
CC(=O)O [ACETIC ACID]	0.1 mol/L

System: Radish
Test: Pre-emergence herbicidal activity against Raphanus sativus var.Long scarlet (radish) seeds assessed as concentration required to suppress seed germination at 25 degC after 72 hr by laboratory-based agar medium bioassay
Format: functional

Compound	Activity
CC1(C)O[C@]2(C)CC[C@@H]1[C@@H](O)C2 (racemic) [3-exo-hydroxy-1,8-cineole]	0.1 mol/L
CC1(C)OC2(C)CC[C@H]1C[C@H]2O (single isomer, unassigned) [2-endo-hydroxy-1,8-cineole]	0.01 mol/L
CC(=O)O [ACETIC ACID]	0.1 mol/L

System: Radish
Test: Pre-emergence herbicidal activity against Raphanus sativus var.Long scarlet (radish) seeds assessed as root length at 0.1 mol/l at 25 degC after 72 hr by laboratory-based agar medium bioassay relative to control
Format: functional
In short: as §2

Compound	Activity
CC1(C)O[C@]2(C)CC[C@@H]1[C@@H](O)C2 (racemic) [3-exo-hydroxy-1,8-cineole]	26.8%
CC1(C)OC2(C)CC[C@H]1C[C@H]2O (single isomer, unassigned) [2-endo-hydroxy-1,8-cineole]	6.8%
CC(=O)O [ACETIC ACID]	0%

From ChEMBL document CHEMBL3045579, “Herbicidal activity of cineole derivatives” (2010)
